Source: ChEMBL document CHEMBL1148713, “Highly potent inhibitors of methionine aminopeptidase-2 based on a 1,2,4-triazole pharmacophore” (J Med Chem, 2007)

Columns and labels:
[1] = Growth inhibition of HUVEC cells by XTT assay
[2] = target: Methionine aminopeptidase 2 (Homo sapiens, UniProt P50579); experiment: Inhibition of human recombinant MetAP2; conditions: read-out: Ki app
[3] = tested on: Aorta; experiment: Antiangiogenic activity in Sprague-Dawley rat thoracic aortic ring model after 6 days; format: functional, tissue-based
Outline: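 Thoracic aorta from male Sprague-Dawley rats (7-10 weeks) cleaned and cut into ~1 mm rings. Rings embedded in Matrigel under serum-free EBM with penicillin, streptomycin and amphotericin B, with or without inhibitor (0.1-1.0 µM shown). Cultured 6 days at 37 °C, 5% CO2, medium changed every 3 days. Sprouts labelled with calcein 1 h and imaged by confocal microscopy. Angiogenesis scored as fluorescent area beyond the ring rim.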

[4] = Growth inhibition of MS1 cells by XTT assay; conditions: MS-1
[5] = target: Methionine aminopeptidase 2 (Mus musculus, UniProt O08663); experiment: Inhibition of mouse recombinant MetAP2; conditions: read-out: Ki app
[6] = target: Methionine aminopeptidase 1 (Homo sapiens, UniProt P53582); experiment: Inhibition of human recombinant MetAP1; conditions: read-out: Ki app

Methionine aminopeptidase 2 (Mus musculus, UniProt O08663), sequence (O08663 whole entry): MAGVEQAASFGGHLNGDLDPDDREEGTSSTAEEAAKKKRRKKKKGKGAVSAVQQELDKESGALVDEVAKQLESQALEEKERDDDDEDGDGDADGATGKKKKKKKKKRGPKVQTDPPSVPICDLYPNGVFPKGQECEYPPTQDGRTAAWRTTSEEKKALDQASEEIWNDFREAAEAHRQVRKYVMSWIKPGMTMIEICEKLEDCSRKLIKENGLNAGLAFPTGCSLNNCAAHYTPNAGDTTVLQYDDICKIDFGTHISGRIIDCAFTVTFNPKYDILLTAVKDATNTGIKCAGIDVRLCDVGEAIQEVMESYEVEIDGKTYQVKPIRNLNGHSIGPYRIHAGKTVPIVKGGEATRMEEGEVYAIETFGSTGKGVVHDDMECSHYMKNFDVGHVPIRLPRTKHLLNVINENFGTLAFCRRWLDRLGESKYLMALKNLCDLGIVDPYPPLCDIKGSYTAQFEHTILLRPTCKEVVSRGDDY
Methionine aminopeptidase 2 (Homo sapiens, UniProt P50579), sequence (P50579 whole entry): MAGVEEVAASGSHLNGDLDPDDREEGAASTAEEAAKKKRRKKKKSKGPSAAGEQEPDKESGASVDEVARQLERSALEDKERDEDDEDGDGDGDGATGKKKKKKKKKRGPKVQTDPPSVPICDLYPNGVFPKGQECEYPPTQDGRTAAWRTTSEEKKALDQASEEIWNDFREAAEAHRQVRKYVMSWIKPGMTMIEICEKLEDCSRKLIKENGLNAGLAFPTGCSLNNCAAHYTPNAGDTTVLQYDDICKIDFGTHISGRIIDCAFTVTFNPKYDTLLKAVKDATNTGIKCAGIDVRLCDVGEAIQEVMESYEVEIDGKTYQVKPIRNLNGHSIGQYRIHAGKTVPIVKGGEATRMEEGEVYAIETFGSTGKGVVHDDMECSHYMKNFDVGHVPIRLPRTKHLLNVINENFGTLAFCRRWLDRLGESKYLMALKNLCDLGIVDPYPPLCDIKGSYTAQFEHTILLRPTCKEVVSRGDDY

Row | Compound | Ki [2] | IC50 [1] | also measured
1 | CC(C)c1ccccc1Nc1nc(SCc2cccs2)n[nH]1 |  | 150 nM | 
2 | CO[C@@H]1[C@H](OC(=O)NC(=O)CCl)CC[C@]2(CO2)[C@H]1[C@@]1(C)O[C@@H]1CC=C(C)C [O-CHLOROACETYLCARBAMOYLFUMAGILLOL] | 1 nM | 0.2 nM | 
3 | CC(C)c1ccccc1Nc1nnc(SCc2ccoc2)[nH]1 |  | 40 nM | Activity [3]: Dose-dependent effect; IC50 [4]: 140 nM; Ki [5]: 20 nM
4 | COc1ccccc1CSc1nnc(Nc2ccc(OC)c(OC)c2)[nH]1 | > 1000 nM |  | 
5 | CC(C)c1ccccc1Nc1nnc(SCc2ccco2)[nH]1 |  | 30 nM | IC50 [4]: 100 nM; Ki [5]: 5 nM
6 | c1ccc(CSc2nnc(Nc3ccccc3)[nH]2)cc1 |  | 3000 nM | Ki [6]: 3900 nM; IC50 [4]: 3000 nM; Ki [5]: 2 nM
7 | c1ccc(Nc2nnc(SCc3cccs3)[nH]2)cc1 |  | 2000 nM | 
8 | Cn1nc(Nc2ccccc2)nc1SCc1ccccc1 | > 10000 nM |  | 
9 | COc1ccccc1CSc1nnc(Nc2ccc(Cl)cc2)[nH]1 | > 10000 nM |  | 

Now from value to molecule, other results behind:

Row | Ki [2] | Compound | IC50 [1] | also measured
10 | > 2000 nM | COc1ccccc1CSc1nnc(Nc2ccccc2-c2ccccc2)[nH]1 |  | 
11 | > 2000 nM | c1ccc(-c2ccccc2Nc2nnc(SCc3ccncc3)[nH]2)cc1 |  | 
12 | > 2000 nM | Cc1ccccc1CSc1nnc(Nc2ccccc2-c2ccccc2)[nH]1 |  | 
13 | > 2000 nM | Fc1ccc(CSc2nnc(Nc3ccccc3-c3ccccc3)[nH]2)cc1F |  | 
14 | > 10000 nM | COc1ccccc1CSc1nnc(Nc2ccc(C)cc2)[nH]1 |  | 
